Source: ChEMBL document CHEMBL5724801, “EUbOPEN Chemogenomics Library - Multiplex” (2024)
Values joined by “and” are separate entries in the source; they are usually repeats but may differ in a detail not shown here. Equal entries are not always repeated.

Test system: HEK-293T
Test: Multiplex assay against HEK293T
Assay type: toxicity, cell-based
Settings: human
Procedure, shortened: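 On a CQ1 microscope at 37°C and 5% CO2, live cells were imaged after compound addition. They had been stained at seeding with Hoechst33342, BioTracker Green Microtubule Cytoskeleton Dye, MitoTracker Red and Annexin V Alexa Fluor 680. CellPathfinder machine-learning gating assigned cells to Hoechst high-intensity objects or normal cells, normal cells to healthy, pyknosed or fragmented nuclei, and pyknosed cells to mitotic or apoptotic. Tubulin, mitochondrial-mass and membrane-permeability phenotypes are per cents of healthy-nucleus cells.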

[1] = 12 h, 1 µM, compound concentration 1 uM
[2] = 12 h, 10 µM, compound concentration 10 uM
[3] = 24 h, 1 µM, compound concentration 1 uM
[4] = 24 h, 10 µM, compound concentration 10 uM
[5] = 48 h, 1 µM, compound concentration 1 uM
[6] = 48 h, 10 µM, compound concentration 10 uM

O=C1N=C(NCc2cccs2)S/C1=C\c1ccc2ncccc2c1
Population Apoptotic (%) [1]: 11.2% and 8.04% | Population Fragmented Nuclei (%) [1]: 4.18% and 2.19% | Population Hoechst High Intensity Objects (%) [1]: 0% | Population Membrane Permeable-Phenotype (%) [1]: 0% | Population Mitochondria Different-Phenotype (%) [1]: 30.06% and 18.18% | Population Mitotic Cells (%) [1]: 88.8% and 91.96% | Population Normal (%) [1]: 100% | Population Pyknosed Nuclei (%) [1]: 40.19% and 81.75% | Total Cell Count [1]: 311 and 137 | Population Apoptotic (%) [2]: 10.71% and 8.85% | Population Fragmented Nuclei (%) [2]: 2.55% and 5.49% | Population Healthy Nuclei (%) [2]: 68.88% and 25.61% | Population Hoechst High Intensity Objects (%) [2]: 0% | Population Membrane Permeable-Phenotype (%) [2]: 1.48% and 0% | Population Mitochondria Different-Phenotype (%) [2]: 19.26% and 9.52% | Population Mitotic Cells (%) [2]: 89.29% and 91.15% | Population Normal (%) [2]: 100% | Population Pyknosed Nuclei (%) [2]: 28.57% and 68.9% | Population Tubulin-Different-Phenotype (%) [2]: 25.93% and 59.52% | Total Cell Count [2]: 392 and 164 | Population Apoptotic (%) [3]: 19.59% and 9.09% | Population Fragmented Nuclei (%) [3]: 2.82% and 3.6% | Population Healthy Nuclei (%) [3]: 74.35% and 33.09% | Population Hoechst High Intensity Objects (%) [3]: 0% | Population Membrane Permeable-Phenotype (%) [3]: 0.63% and 2.17% | Population Mitochondria Different-Phenotype (%) [3]: 8.54% and 19.57% | Population Mitotic Cells (%) [3]: 80.41% and 90.91% | Population Normal (%) [3]: 100% | Population Pyknosed Nuclei (%) [3]: 22.82% and 63.31% | Population Tubulin-Different-Phenotype (%) [3]: 10.76% and 13.04% | Population Apoptotic (%) [4]: 34.38% and 21.57% | Population Fragmented Nuclei (%) [4]: 2.01% and 4.43% | Population Healthy Nuclei (%) [4]: 73.87% and 31.01% | Population Hoechst High Intensity Objects (%) [4]: 0% | Population Membrane Permeable-Phenotype (%) [4]: 0% and 4.08% | Population Mitochondria Different-Phenotype (%) [4]: 26.19% and 16.33% | Population Mitotic Cells (%) [4]: 65.62% and 78.43% | Population Normal (%) [4]: 100% | Population Pyknosed Nuclei (%) [4]: 24.12% and 64.56% | Population Tubulin-Different-Phenotype (%) [4]: 55.78% and 20.41% | Total Cell Count [4]: 398 and 158 | Population Apoptotic (%) [5]: 12.66% and 16.95% | Population Fragmented Nuclei (%) [5]: 2.96% and 1.01% | Population Healthy Nuclei (%) [5]: 86.89% and 69.35% | Population Hoechst High Intensity Objects (%) [5]: 0% and 0.5% | Population Membrane Permeable-Phenotype (%) [5]: 4.14% and 2.17% | Population Mitochondria Different-Phenotype (%) [5]: 20.41% and 24.64% | Population Mitotic Cells (%) [5]: 87.34% and 83.05% | Population Normal (%) [5]: 100% and 99.5% | Population Pyknosed Nuclei (%) [5]: 10.15% and 29.65% | Population Apoptotic (%) [6]: 37.04% and 39.66% | Population Fragmented Nuclei (%) [6]: 1.79% and 5.23% | Population Healthy Nuclei (%) [6]: 91.3% and 56.86% | Population Hoechst High Intensity Objects (%) [6]: 0% | Population Membrane Permeable-Phenotype (%) [6]: 0.84% and 2.3% | Population Mitochondria Different-Phenotype (%) [6]: 87.68% and 60.92% | Population Mitotic Cells (%) [6]: 62.96% and 60.34% | Population Normal (%) [6]: 100% | Total Cell Count [6]: 391 and 153

CCN1CCN(Cc2ccc(Nc3ncc(F)c(-c4cc(F)c5nc(C)n(C(C)C)c5c4)n3)nc2)CC1.CS(=O)(=O)O
Population Fragmented Nuclei (%) [1]: 2.72% and 5.37% | Population Healthy Nuclei (%) [1]: 46.26% and 18.79% | Population Hoechst High Intensity Objects (%) [1]: 1.01% and 0% | Population Membrane Permeable-Phenotype (%) [1]: 0.74% and 0% | Population Mitotic Cells (%) [1]: 90.67% and 79.65% | Population Normal (%) [1]: 98.99% and 100% | Population Pyknosed Nuclei (%) [1]: 51.02% and 75.84% | Population Tubulin-Different-Phenotype (%) [1]: 23.53% and 64.29% | Total Cell Count [1]: 297 and 149 | Population Fragmented Nuclei (%) [2]: 1.2% and 2.36% | Population Hoechst High Intensity Objects (%) [2]: 0.4% and 0% | Population Membrane Permeable-Phenotype (%) [2]: 0% | Population Mitochondria Different-Phenotype (%) [2]: 53.85% and 28.57% | Population Mitotic Cells (%) [2]: 88.21% and 74.36% | Population Normal (%) [2]: 99.6% and 100% | Population Pyknosed Nuclei (%) [2]: 78% and 92.13% | Population Tubulin-Different-Phenotype (%) [2]: 84.62% and 28.57% | Total Cell Count [2]: 251 and 127 | Population Fragmented Nuclei (%) [3]: 1.38% and 4.83% | Population Healthy Nuclei (%) [3]: 71.43% and 24.14% | Population Hoechst High Intensity Objects (%) [3]: 0.23% and 0% | Population Membrane Permeable-Phenotype (%) [3]: 2.9% and 2.86% | Population Mitochondria Different-Phenotype (%) [3]: 26.13% and 22.86% | Population Mitotic Cells (%) [3]: 82.2% and 83.5% | Population Normal (%) [3]: 99.77% and 100% | Population Pyknosed Nuclei (%) [3]: 27.19% and 71.03% | Population Tubulin-Different-Phenotype (%) [3]: 47.42% and 25.71% | Total Cell Count [3]: 435 and 145 | Population Fragmented Nuclei (%) [4]: 0.69% and 4.07% | Population Healthy Nuclei (%) [4]: 25.86% and 10.57% | Population Hoechst High Intensity Objects (%) [4]: 0% | Population Membrane Permeable-Phenotype (%) [4]: 0% and 23.08% | Population Mitochondria Different-Phenotype (%) [4]: 52% and 38.46% | Population Mitotic Cells (%) [4]: 64.32% and 55.24% | Population Normal (%) [4]: 100% | Population Pyknosed Nuclei (%) [4]: 73.45% and 85.37% | Population Tubulin-Different-Phenotype (%) [4]: 93.33% and 53.85% | Total Cell Count [4]: 290 and 123 | Population Fragmented Nuclei (%) [5]: 2.67% and 1.8% | Population Healthy Nuclei (%) [5]: 85.01% and 53.89% | Population Hoechst High Intensity Objects (%) [5]: 0.13% and 0% | Population Membrane Permeable-Phenotype (%) [5]: 9.27% and 2.22% | Population Mitochondria Different-Phenotype (%) [5]: 37.67% and 48.89% | Population Mitotic Cells (%) [5]: 82.47% and 79.73% | Population Normal (%) [5]: 99.87% and 100% | Population Fragmented Nuclei (%) [6]: 3.24% and 4.8% | Population Healthy Nuclei (%) [6]: 28.78% and 13.6% | Population Hoechst High Intensity Objects (%) [6]: 0% and 0.79% | Population Membrane Permeable-Phenotype (%) [6]: 1.25% and 0% | Population Mitochondria Different-Phenotype (%) [6]: 96.25% and 58.82% | Population Mitotic Cells (%) [6]: 30.16% and 40.2% | Population Normal (%) [6]: 100% and 99.21% | Population Pyknosed Nuclei (%) [6]: 67.99% and 81.6% | Population Tubulin-Different-Phenotype (%) [6]: 85% and 58.82% | Total Cell Count [6]: 278 and 126

CCn1c(-c2nc3cc(C(=O)N4CCCC(N)C4)ccc3n2C)cc2ccccc21.Cl (stereo unspecified)
Population Fragmented Nuclei (%) [1]: 9% and 5% and 1.84% and 3.31% | Population Hoechst High Intensity Objects (%) [1]: 7% and 6% and 0% | Population Membrane Permeable-Phenotype (%) [1]: 0% | Population Mitochondria Different-Phenotype (%) [1]: 52% [middle of 4 runs] | Population Mitotic Cells (%) [1]: 87.4% [middle of 4 runs] | Population Normal (%) [1]: 92% and 93% and 100% | Total Cell Count [1]: 351 [middle of 4 runs] | Population Fragmented Nuclei (%) [2]: 8% and 6% and 2.45% and 0.66% | Population Hoechst High Intensity Objects (%) [2]: 8% [middle of 4 runs] | Population Membrane Permeable-Phenotype (%) [2]: 0% and 0.78% | Population Mitotic Cells (%) [2]: 46% and 86.32% and 69.7% | Population Normal (%) [2]: 88% and 91% and 99.7% and 100% | Population Tubulin-Different-Phenotype (%) [2]: 66.67% [middle of 4 runs] | Total Cell Count [2]: 398 [middle of 4 runs] | Population Fragmented Nuclei (%) [3]: 9% and 1.41% and 1.3% | Population Healthy Nuclei (%) [3]: 79% [middle of 4 runs] | Population Hoechst High Intensity Objects (%) [3]: 6% and 4% and 0.2% and 0% | Population Membrane Permeable-Phenotype (%) [3]: 0% and 1.42% and 4.76% | Population Mitochondria Different-Phenotype (%) [3]: 37% [middle of 4 runs] | Population Mitotic Cells (%) [3]: 64% and 60% and 92.7% and 77.27% | Population Normal (%) [3]: 93% and 95% and 99.8% and 100% | Population Tubulin-Different-Phenotype (%) [3]: 22% and 14% and 16.24% and 11.9% | Population Apoptotic (%) [4]: 51% and 40% and 33.59% and 49.56% | Population Hoechst High Intensity Objects (%) [4]: 12% and 9% and 0% | Population Membrane Permeable-Phenotype (%) [4]: 1% and 0% and 0.79% | Population Mitochondria Different-Phenotype (%) [4]: 72% [middle of 4 runs] | Population Mitotic Cells (%) [4]: 48% and 59% and 66.41% and 50.44% | Population Normal (%) [4]: 87% and 90% and 100% | Population Tubulin-Different-Phenotype (%) [4]: 64% and 58% and 63.64% and 33.33% | Population Fragmented Nuclei (%) [5]: 12% [middle of 4 runs] | Population Healthy Nuclei (%) [5]: 79% and 81% and 86.51% and 57.44% | Population Hoechst High Intensity Objects (%) [5]: 5% and 4% and 0% | Population Membrane Permeable-Phenotype (%) [5]: 1% and 0% and 6.55% and 0.89% | Population Mitochondria Different-Phenotype (%) [5]: 28% [middle of 4 runs] | Population Mitotic Cells (%) [5]: 79% and 85% and 95.24% and 75.9% | Population Normal (%) [5]: 94% and 95% and 100% | Population Apoptotic (%) [6]: 50% and 52% and 28.06% and 40.68% | Population Healthy Nuclei (%) [6]: 73% and 79% and 77.55% and 60.49% | Population Membrane Permeable-Phenotype (%) [6]: 0% and 1.26% and 2.04% | Population Mitochondria Different-Phenotype (%) [6]: 65% and 71% and 79.5% and 83.67% | Population Mitotic Cells (%) [6]: 49% and 47% and 71.94% and 59.32% | Population Normal (%) [6]: 84% and 91% and 99.86% and 97.59%
